# High-throughput results as filed in PubChem.
# Only a selection was taken, and hits are over-represented in it overall.
# Lung fibro prol = blocks proliferation of human lung fibroblasts; LL 47 human lung fibroblast viability, ATP luminescence; hits give low values; 85,000 tested, 1.1% active; viability, % at 10 µM;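 active = viability at or below 50% in the single dose screen; inactive = viability above 50%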;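 note: compound exposure lasted 72 h before the ATP readout; 100% = median luminescence of untreated cell-only wells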
#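 Test system: LL 47 human lung fibroblasts / Incubation: 72 h compound exposure at 37 °C after overnight plating / Technique: luminescent ATP detection, CellTiter-Glo / Compound dosing: 0.1% DMSO in all compound wells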
# HCT116 PTEN-null = suppresses growth of cells with PTEN deletion. HCT116 PTEN-null viability, CellTiter-Glo, 60 h; hits give low values. 140,000 tested, 1.2% active. viability, % at 10 µM. AID 827;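 active = viability at or below a set limit, 4 SD under the median of all tested compounds, cut at about 3.7% in these data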;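 note: PTEN knockout HCT116 line with beta catenin targeted HCT116 as companion control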
# H69AR growth 86K = growth inhibitors of human H69AR lung tumor cells; AID 598; H69AR lung tumor viability, ATP luminescence, 72 h; hits give low values; viability, % at 10 µM; 85,000 tested, 6% active;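 active = viability at or below 40%; inactive = viability above 40%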;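 note: multidrug resistant small cell line overexpressing MRP-1 efflux transporter; 100% = mean luminescence of untreated control wells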
# HCT116 bCat-KO = beta-catenin-lacking colon tumor cell growth suppression. AID 818. HCT116 beta-catenin knockout viability, CellTiter-Glo, 60 h; hits give low values. viability, % at 10 µM. 140,000 tested, 1.5% active;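 active = viability at or under a set limit, the compound median less 4 SD, cut at about 6% in these data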;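 note: 0% = Hyamine 1622 control at 20 µM and 100% = untreated cell control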
# HUVEC inhibit = blocks proliferation of human endothelial cells | 86,000 tested, 1.1% active | viability, % at 10 µM (by protocol) | HUVEC proliferation, CellTiter-Glo luminescence, 72 h; hits give low values;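 active = viability at or below 30%; inactive = viability above 30%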;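 note: 100% = median luminescence of DMSO-only cell control wells on each plate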
# PTK2B oligo ant = blocks oligomerization of human Pyk2 in cells | Q293 cells, Pyk2 FERM NanoBiT luminescence; hits give low values | 99,000 tested, 0.83% active | AID 1347419 | z-score (the deposit names both 25 µM and 10 µM);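 active = Z-score of -3 or lower, scaled per plate to the spread of control and sample wells; inactive = z-score above -3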;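 note: negative z-score means lost luminescence so less FERM oligomerization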
# Target sequence (Q14289 whole entry, looked up): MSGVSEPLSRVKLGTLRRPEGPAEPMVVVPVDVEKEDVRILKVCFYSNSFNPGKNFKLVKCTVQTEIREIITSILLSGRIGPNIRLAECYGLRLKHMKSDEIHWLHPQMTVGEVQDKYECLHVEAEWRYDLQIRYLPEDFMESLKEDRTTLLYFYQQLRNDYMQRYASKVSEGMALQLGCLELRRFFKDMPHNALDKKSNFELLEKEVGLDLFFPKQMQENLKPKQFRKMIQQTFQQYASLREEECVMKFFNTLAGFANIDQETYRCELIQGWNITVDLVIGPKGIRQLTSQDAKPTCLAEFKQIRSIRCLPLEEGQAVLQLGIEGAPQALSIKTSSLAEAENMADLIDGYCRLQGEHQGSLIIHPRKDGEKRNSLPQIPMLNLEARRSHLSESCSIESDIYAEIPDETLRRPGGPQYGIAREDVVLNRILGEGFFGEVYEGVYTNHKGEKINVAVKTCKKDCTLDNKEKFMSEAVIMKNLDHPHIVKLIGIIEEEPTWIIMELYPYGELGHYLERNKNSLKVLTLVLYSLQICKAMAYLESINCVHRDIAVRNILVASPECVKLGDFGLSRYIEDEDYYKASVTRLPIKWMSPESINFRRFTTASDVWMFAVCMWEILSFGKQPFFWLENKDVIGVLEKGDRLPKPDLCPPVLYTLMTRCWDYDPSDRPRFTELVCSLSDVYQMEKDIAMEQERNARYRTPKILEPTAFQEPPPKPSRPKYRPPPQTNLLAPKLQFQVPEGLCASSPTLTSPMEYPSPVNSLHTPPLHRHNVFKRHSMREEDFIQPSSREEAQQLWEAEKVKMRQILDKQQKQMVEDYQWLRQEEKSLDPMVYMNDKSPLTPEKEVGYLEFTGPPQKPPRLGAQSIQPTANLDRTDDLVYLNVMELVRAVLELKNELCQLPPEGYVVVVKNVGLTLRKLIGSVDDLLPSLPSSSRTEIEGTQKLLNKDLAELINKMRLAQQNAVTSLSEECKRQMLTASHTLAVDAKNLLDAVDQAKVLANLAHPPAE
# An asterisk follows results filed as active; x = no result shown.
SMILES,Lung fibro prol,HCT116 PTEN-null,H69AR growth 86K,HCT116 bCat-KO,HUVEC inhibit,PTK2B oligo ant
COc1cc(NC(=O)COC(=O)/C=C/c2c(C)nn(C3CCS(=O)(=O)C3)c2Cl)cc(OC)c1OC (stereo not given),x,90,x,78,x,0.38
CCOc1ccc(N(CC(=O)Nc2ccc(C)c(C)c2)S(=O)(=O)c2c(C)noc2C)cc1,90,27,48,29,67,x
Brc1ccc(C2=CC(c3cccs3)n3ncnc3N2)cc1 (stereo not given),92,42,81,44,88,-3.5*
CCOc1ccc(N(CCC#N)S(=O)(=O)c2ccc(OC)cc2)cc1,85,56,21*,62,80,0.07
CCOC(=O)/C(=C\c1ccccc1)C(=O)c1cc(C(C)=O)c(Nc2ccccc2)s1,19*,2.4*,2.1*,7,3.8*,-3*
CCn1c(SCC(=O)Nc2nc(-c3ccc(C)cc3)cs2)nnc1-c1ccccc1,99,51,60,49,101,-2.4
CC(c1nnnn1C(C)(C)C)N(Cc1cccnc1)Cc1ccccc1Cl (stereo not given),92,75,78,84,92,-2.5
Cc1c(C#N)c(N=CN(C)C)c(C(=O)c2ccc(Br)cc2)n1-c1ccccc1,97,83,70,90,95,0.03
COC(=O)[C@@H]1C[C@]2(OC(=O)c3ccccc3)C=CC(=O)C[C@@H]2N1C(=O)OCc1ccccc1,x,2.5*,x,3.0*,x,x
CCOc1cccc(/C=N/Nc2ccc(S(=O)(=O)N(CC)CC)cn2)c1O,x,2.8*,x,3.8*,x,x
Cc1cccc(N=C2NN=C(c3c(C)[nH]c4ccccc34)CS2)c1,x,4,x,2.7*,x,x
Cc1ccc(C)c(Cn2nnc3c(=O)[nH]c(C(=O)NCc4ccco4)nc32)c1,103,85,104,89,95,0.33
COc1ccccc1NC(=O)COc1ccc(/C=N/NC(=O)CSCc2ccc(Cl)cc2)cc1,x,2.2*,x,3.2*,x,-2.3
Cc1cc(NCCCN2CCOCC2)n2nc(C)c(-c3ccccc3)c2n1,100,80,22*,67,94,-1.3
Cc1ccc(NCC(=O)N/N=C\c2ccc([N+](=O)[O-])o2)cc1,x,9,x,5.8*,x,0.28
CC/C(=N\NC(=O)c1cc(C)nc2ccccc12)c1ccc(C)s1,x,88,x,88,x,x
Cc1ccc(CNC(=O)CSc2c3c(nc4cc(Cl)ccc24)CCCC3)o1,87,62,2.7*,71,82,-0.42
O=C(CSc1nnc(-c2cccs2)o1)N1CCc2ccccc21,95,87,87,96,101,0.29
O=C(CSCC(=O)OCC(=O)c1ccc(Br)cc1)Nc1cccc2ccccc12,x,94,x,90,x,0.79
COc1ccc(C(=O)C(CCC(CNC(C)(C)C)C(=O)c2ccc(OC)cc2)CNC(C)(C)C)cc1 (stereo not given),x,1.2*,x,1.0*,x,-1.5
CCN1C(=O)/C(=C2/C=Cc3ccccc3N2C)OC1=S,91,15,28*,10,88,-0.6
CN1CCCC1CCNC1C2CC3CC(C2)CC1C3 (stereo not given),x,82,x,88,x,-0.02
NNC(=O)[C@H]1C[C@@H]1c1ccccc1,x,93,x,97,x,x
Cn1c(=O)oc2cc(S(=O)(=O)N3CCCc4ccccc43)ccc21,50,15,23*,15,48,x
O=C(COc1ncnc2c(Cl)cc(Cl)cc12)Nc1cc([N+](=O)[O-])ccc1Cl,x,88,x,92,x,x
SMILES,Lung fibro prol,HCT116 PTEN-null,H69AR growth 86K,HCT116 bCat-KO,HUVEC inhibit,PTK2B oligo ant
CCCC(=O)C1=C(O)C(C(=O)OC)C(C)(C)CC1=Nc1ccc(N)cc1 (stereo not given),97,87,81,89,95,-0.41
CCOC(=O)c1ccc(N=c2sc(C(=O)OC)cc(=O)n2Cc2ccc3c(c2)OCO3)cc1,96,14,33*,6,82,x
O=c1cc(CO)oc(C(Nc2ccccn2)c2ccccc2F)c1O (stereo not given),100,x,98,x,98,x
CCOc1ccc(-c2nnc3n2N=C(c2ccc(OC)cc2)CS3)cc1,85,84,51,86,97,0.17
N#C/C(=C/c1ccc(-c2ccc(S(N)(=O)=O)cc2)o1)c1nc2ccccc2s1,x,1.8*,x,1.5*,x,x
CCOc1cc(CNC2CCCC2)cc(Cl)c1OCc1ccc(F)cc1,x,0.9*,x,0.9*,x,-0.34
COc1cccc(NC(=O)COC(=O)c2c3c(nc4ccccc24)CCC(C)C3)c1 (stereo not given),88,1.4*,23*,1.7*,31,-4.7*
